Laboratory results from ChEMBL document CHEMBL1914393, “Chemical scaffolds with structural similarities to siderophores of nonribosomal peptide-polyketide origin as novel antimicrobials against Mycobacterium tuberculosis and Yersinia pestis” (Bioorg Med Chem Lett, 2011).
In brackets after ≈: the same amount, converted by molar mass. Activity calls are given as the source filed them.

Tests used:
HeLa [1] = assay: Cytotoxicity against human HeLa cells at 21 uM after 24 hrs by ATPLite assay; format: cell-based
Method in brief: (§1)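 HeLa cells in 96-well format, read with an ATPLite reagent-based viability assay. Cell–compound contact lasted 4 hr or 24 hr, and viability was expressed relative to untreated controls.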

Yersinia pestis [2] = assay: Bactericidal activity against Yersinia pestis KIM6-2082.1+ in PMHD medium at 2 times MIC after 3 days by colony counting; format: functional, organism-based
HeLa [3] = assay: Cytotoxicity against human HeLa cells at 125 uM after 4 hrs by ATPLite assay; format: cell-based; method in brief: as §1
[4] = system: Mycobacterium tuberculosis; assay: Antimicrobial activity against Mycobacterium tuberculosis H37Rv in GASTD medium supplemented with 100 uM FeCl3 after 10 days by spectrophotometric analysis; format: functional, organism-based; details: 240 h
Method in brief: (§2)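 Virulent H37Rv, twofold microdilution in iron-limiting GASTD or GASTD plus 100 μM FeCl3, started at OD600 0.001 from deferrated stocks. Compounds were added in DMSO (0.5% final) up to 500 μM or the solubility limit. Cultures sat stationary for 10 days at 37 °C, read at OD600. IC50 from sigmoidal fits to triplicates; MIC90 is the lowest concentration giving ≥90% inhibition versus DMSO controls. Ratios are +Fe/GASTD.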

Yersinia pestis [5] = assay: Antimicrobial activity against Yersinia pestis KIM6-2082.1+ in PMHD medium after 26 hrs by spectrophotometric analysis; format: functional, organism-based
[6] = system: Mycobacterium tuberculosis; assay: Ratio of MIC90 for Mycobacterium tuberculosis H37Rv in GASTD medium supplemented with 100 uM FeCl3 to MIC90 for Mycobacterium tuberculosis H37Rv in Fe-deficient GASTD medium; format: functional; method in brief: as §2
[7] = system: Mycobacterium tuberculosis; assay: Bactericidal activity against Mycobacterium tuberculosis H37Rv in GASTD medium at 2 times MIC after 30 days by colony counting; format: functional, organism-based
Method in brief: (§3)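 Duplicate GASTD cultures were treated and incubated as in the growth assay (37 °C, 10 days), then serial 10-fold dilutions were plated on Middlebrook 7H11. Colonies were counted after 30 days at 37 °C and reported as CFU/mL. Bactericidal was defined as >99% killing relative to inoculum.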

HeLa [8] = assay: Cytotoxicity against human HeLa cells at 16 uM after 24 hrs by ATPLite assay; format: cell-based; method in brief: as §1
[9] = system: Mycobacterium tuberculosis; assay: Antimicrobial activity against Mycobacterium tuberculosis H37Rv in GASTD medium after 10 days by spectrophotometric analysis; format: functional, organism-based; details: 240 h; method in brief: as §2
HeLa [10] = assay: Cytotoxicity against human HeLa cells at 125 uM after 24 hrs by ATPLite assay relative to control; format: cell-based; method in brief: as §1
[11] = system: Mycobacterium tuberculosis; assay: Ratio of IC50 for Mycobacterium tuberculosis H37Rv in GASTD medium supplemented with 100 uM FeCl3 to IC50 for Mycobacterium tuberculosis H37Rv in Fe-deficient GASTD medium; format: functional; method in brief: as §2
Yersinia pestis [12] = assay: Ratio of MIC90 for Yersinia pestis KIM6-2082.1+ in PMHD medium supplemented with 100 uM FeCl3 to IC50 for Yersinia pestis KIM6-2082.1+ in Fe-deficient PMHD medium; format: functional
Yersinia pestis [13] = assay: Antimicrobial activity against Yersinia pestis KIM6-2082.1+ in PMHD medium supplemented with 100 uM FeCl3 after 26 hrs by spectrophotometric analysis; format: functional, organism-based
Yersinia pestis [14] = assay: Ratio of IC50 for Yersinia pestis KIM6-2082.1+ in PMHD medium supplemented with 100 uM FeCl3 to IC50 for Yersinia pestis KIM6-2082.1+ in Fe-deficient PMHD medium; format: functional
HeLa [15] = assay: Cytotoxicity against human HeLa cells at 7 uM after 24 hrs by ATPLite assay; format: cell-based; method in brief: as §1
HeLa [16] = assay: Cytotoxicity against human HeLa cells at 10 uM after 24 hrs by ATPLite assay; format: cell-based; method in brief: as §1
Yersinia pestis [17] = assay: Bacteriostatic activity against Yersinia pestis KIM6-2082.1+ in PMHD medium at 2 times MIC after 3 days by colony counting; format: functional, organism-based
HeLa [18] = assay: Cytotoxicity against human HeLa cells at 0.2 uM after 24 hrs by ATPLite assay; format: cell-based; method in brief: as §1
Yersinia pestis [19] = assay: Bacteriostatic activity against Yersinia pestis KIM6-2082.1+ in PMHD medium at MIC after 3 days by colony counting; format: functional, organism-based
Yersinia pestis [20] = assay: Bactericidal activity against Yersinia pestis KIM6-2082.1+ in PMHD medium at MIC after 3 days by colony counting; format: functional, organism-based
[21] = system: Mycobacterium tuberculosis; assay: Bactericidal activity against Mycobacterium tuberculosis H37Rv in GASTD medium at 4 times MIC after 30 days by colony counting; format: functional, organism-based; method in brief: as §3

Row | SMILES | Activity (Yersinia pestis [2]) | IC50 [4] | MIC90 [4] | IC50 (Yersinia pestis [5]) | MIC90 (Yersinia pestis [5]) | Ratio [6] | Activity [7] | IC50 [9] | MIC90 [9] | Ratio IC50 [11] | Ratio (Yersinia pestis [12]) | IC50 (Yersinia pestis [13]) | MIC90 (Yersinia pestis [13]) | Ratio IC50 (Yersinia pestis [14]) | further results
1 | N=C(NO)N1N=C(c2ccccc2O)C[C@H]1c1ccc(O)cc1 | Active | 22 µM | 31 µM (≈ 9.68 µg/mL) | 5 µM | 21 µM (≈ 6.56 µg/mL) | 0.2 | Active | 47 µM | 125 µM (≈ 39 µg/mL) | 0.5 | >3 | > 63 µM | > 63 µM | >13 | Activity (HeLa [1]): Non-toxic; Activity (HeLa [3]): Non-toxic; Activity (HeLa [8]): Non-toxic; Activity (HeLa [10]): 70%
2 | CSC(=S)N/N=C(\C)c1ccccc1O | Active | 4 µM | 9 µM (≈ 2.16 µg/mL) | 61 µM | 116 µM (≈ 27.9 µg/mL) | 1 | Active | 4 µM | 10 µM (≈ 2.4 µg/mL) | 1 | 2 | 156 µM | 233 µM (≈ 56 µg/mL) | >3 | Activity (HeLa [15]): Non-toxic; Activity (HeLa [16]): Non-toxic
3 | O=C(NO)N1CCN(C(=S)N/N=C/c2ccccc2O)CC1 |  | > 8 µM | > 8 µM | 0.04 µM | 0.2 µM (≈ 0.0647 µg/mL) |  |  | 20 µM | > 31 µM |  | >20 | > 4 µM | > 4 µM | >100 | Activity (Yersinia pestis [17]): Active; Activity (HeLa [18]): Non-toxic
4 | N=C(NO)N1N=C(c2ccccc2O)C[C@H]1c1ccccc1O | Active | 32 µM | > 125 µM | 4 µM | 16 µM (≈ 5 µg/mL) | >1 | Active | 37 µM | 125 µM (≈ 39 µg/mL) | 1 | >1 | > 16 µM | > 16 µM | >4 | Activity (HeLa [1]): Non-toxic; Activity (HeLa [8]): Non-toxic
5 | CSC(=S)N/N=C/c1ccc(O)cc1 |  | 33 µM | 59 µM (≈ 13.4 µg/mL) | 137 µM | 388 µM (≈ 87.8 µg/mL) | 1 | Active | 31 µM | 59 µM (≈ 13.4 µg/mL) | 1 |  | > 233 µM | > 233 µM | >2 | Activity (Yersinia pestis [19]): Active
6 | N=C(N)N1N=C(c2ccccc2O)C[C@H]1c1ccccc1O |  | 23 µM | 66 µM (≈ 19.6 µg/mL) | 7 µM | 42 µM (≈ 12.4 µg/mL) | 1 | Active | 44 µM | 66 µM (≈ 19.6 µg/mL) | 1 | >1 | > 63 µM | > 63 µM | >9 | Activity (Yersinia pestis [20]): Active
7 | CSC(=S)N/N=C/c1ccccc1O |  | 2 µM | 6 µM (≈ 1.36 µg/mL) | 4 µM | 15 µM (≈ 3.39 µg/mL) | 1 |  | 3 µM | 7 µM (≈ 1.58 µg/mL) | 1 | >4 | > 59 µM | > 59 µM | >15 | Activity [21]: Active; Activity (HeLa [15]): Non-toxic; Activity (Yersinia pestis [17]): Active; Activity (HeLa [16]): Non-toxic
